Measurements pooled from the literature.
Lines come from different studies, so protocols differ.
Target: Tyrosine-protein kinase Fer (FER, Homo sapiens, UniProt P16591)

SMILES | effect on | mode | method | cell line | tested at | quantity | result
CCN(CC)CCNC(=O)c1c(C)[nH]c(/C=C2\C(=O)Nc3ccc(F)cc32)c1C | enzyme activity | inhibitor |  |  | 0.3 µM | inhibition | -42%
Cc1cnc(NC2CCOCC2)nc1-n1cnc(C(=O)NC(CN)c2cc(F)cc(Cl)c2)c1 (centres unmarked) | enzyme activity | inhibitor | radiometric |  | 1 µM | remaining activity | 104%
C[C@H](c1ccc(F)cc1)N(Cc1cccc(C(=O)O)c1)C(=O)c1cnc2ccccc2c1 | cell-free assay |  | competition with immobilised ligand |  | 1 µM | remaining binding | 100%
C[S+]([O-])c1ccc(-c2nc(-c3ccncc3)c(-c3ccc(F)cc3)[nH]2)cc1 (centres unmarked) | cell-free assay |  |  |  | 0.5 µM | remaining signal | 95%
O=C(O)[C@@H]1[C@@H](Cn2nnc3ccccc3c2=O)CC[C@H]1C(=O)c1ccc(OCCC2CCOCC2)cc1 | cell-free assay |  | competition with immobilised ligand |  | 1 µM | remaining binding | 87%
O=C(Nc1cnn(-c2csc(C(=O)NC3COC3)c2)c1)Nc1ccccc1Cl | enzyme activity | inhibitor |  |  | 5 µM | remaining activity | 101%
CN(C)C(=O)Cn1cc(-c2nc(C3(c4ccc(-c5cnc(N)nc5)cc4)CC3)no2)cn1 | cell-free assay |  | competition with immobilised ligand |  | 1 µM | remaining binding | 79%
CC(C)(O)[C@H]1CC[C@H](Nc2ccc3ncc(-c4cccc(C(F)(F)F)c4)n3n2)CC1 | enzyme activity | inhibitor |  |  | 1 µM | remaining activity | 77.1%
CC(C)(C)c1nc(-c2cccc(NS(=O)(=O)c3c(F)cccc3F)c2F)c(-c2ccnc(N)n2)s1 | enzyme activity | inhibitor | radiometric |  | 1 µM | remaining activity | 94%
Cc1ccc(NC(=O)c2ccc(CN3CCN(C)CC3)cc2)cc1Nc1nc(-c2cccnc2)cs1 | cell-free assay |  |  |  | 0.5 µM | remaining signal | 97.6%
CNC(=O)c1cc(Oc2ccc(NC(=O)Nc3ccc(Cl)c(C(F)(F)F)c3)cc2)ccn1 | enzyme activity | inhibitor |  |  | 0.3 µM | inhibition | -8%
COc1cc2nccc(Oc3ccc(NC(=O)c4c5n(n(-c6ccc(F)cc6)c4=O)CCCC5)cc3)c2cc1OC | enzyme activity | inhibitor |  |  | 0.1 µM | inhibition | -14%
COc1cccc(CNC(=O)c2nc3scc(COCc4ccc(C(=O)O)cc4)c3c(=O)[nH]2)c1 | cell-free assay |  | competition with immobilised ligand |  | 1 µM | remaining binding | 100%
O=C1NC(=O)c2cc(Nc3ccc(F)cc3)c(Nc3ccc(F)cc3)cc21 | cell-free assay |  |  |  | 0.5 µM | remaining signal | 96.4%
CCCCN(CCCC)C(=O)CN1C[C@H](c2cc(OC)c3c(c2)OCO3)[C@@H](C(=O)O)[C@@H]1CC(C)(C)CCC | cell-free assay |  | competition with immobilised ligand |  | 1 µM | remaining binding | 100%
CCN(CC)CCNC(=O)c1c(C)[nH]c(/C=C2\C(=O)Nc3ccc(Cl)cc32)c1C | enzyme activity | inhibitor |  |  | 0.5 µM | remaining activity | 17.7%

SMILES | effect on | mode | method | cell line | tested at | quantity | result
O=C(N1CCS(=O)(=O)CC1)N1C[C@H](c2ccc(OC(F)(F)F)cc2)C[C@H](c2nc(C3CC3)no2)C1 | cell-free assay |  | competition with immobilised ligand |  | 1 µM | remaining binding | 100%
Cc1ccc(C(=O)NCc2ccsc2)cc1C#Cc1cn(C(C)C)c2ncnc(N)c12 | enzyme activity | inhibitor |  |  | 1 µM | activity vs control | 92%
COc1ccc(C(=O)Nc2sc3c(c2C(N)=O)CCCC3)cc1OC | enzyme activity | inhibitor |  |  | 0.5 µM | remaining activity | 89.8%
CCN(CC)c1ccc(C2=NNC(=O)CC2C)cc1[N+](=O)[O-] (centres unmarked) | enzyme activity | inhibitor |  |  | 10 µM | remaining activity | 119%
CCN1CCN(Cc2ccc(NC(=O)c3ccc(C)c(/C=C/c4cnc5[nH]ccc5c4OC)c3)cc2C(F)(F)F)CC1 | target engagement in cells | inhibitor | chemoproteomics | A-375 | 50 nM | inhibition | -10.4%
Nc1ncnc2occ(-c3ccc(NC(=O)Nc4cc(C(F)(F)F)ccc4F)cc3)c12 | cell-free assay |  |  |  | 20 µM | remaining signal | 9%
O=C1Nc2ccc(Cl)cc2C1=Cc1cc(Cl)c(O)c(Cl)c1 | cell-free assay |  |  |  | 0.5 µM | remaining signal | 92.1%
COc1cc2ncnc(Nc3ccc(Oc4ccccc4)c(C)c3C)c2cc1OC | enzyme activity | inhibitor |  |  | 1 µM | inhibition | 18%
Cc1sc(C(=O)NC2COC2)cc1-n1cc(NC(=O)Nc2c(F)cccc2Cl)cn1 | enzyme activity | inhibitor |  |  | 10 µM | remaining activity | 90%
C[C@@H]1CCN(C(=O)CC#N)C[C@@H]1N(C)c1ncnc2[nH]ccc12 | cell-free assay |  |  |  | 0.5 µM | remaining signal | 104%
COc1cc(Cl)c(C(=O)N[C@@H](CN[C@H]2CC[C@@H](N)CC2)Cc2ccc(C#N)cc2)cc1-c1ccc(CN[C@H](C)c2ccc(C)cc2)o1 | enzyme activity | inhibitor |  |  | 1 µM | remaining activity | 96%
Cc1c[nH]c2nccc(Oc3c(F)cc(Nc4cc(Cl)nc(N)n4)cc3F)c12 | cell-free assay |  | competition with immobilised ligand |  | 0.1 µM | remaining binding | 100%
Cc1ccc(Nc2nccc(N(C)c3ccc4c(C)n(C)nc4c3)n2)cc1S(N)(=O)=O | enzyme activity | inhibitor |  |  | 10 µM | inhibition | 71%
CC/C(=N\NC(=O)NCc1cccc(O)c1)c1ccc(O)c(C)c1O | enzyme activity | inhibitor |  |  | 0.1 µM | inhibition | -2.3%
C[C@@H]1CN(c2cc(-c3n[nH]c4ccc(OC5(C)CC5)cc34)ncn2)C[C@H](C)O1 | cell-free assay |  | competition with immobilised ligand |  | 0.1 µM | remaining binding | 86%
COc1cc(Nc2c(C#N)cnc3cc(OCCCN4CCN(C)CC4)c(OC)cc23)c(Cl)cc1Cl | cell-free assay |  |  |  | 0.5 µM | remaining signal | 54.6%
